From the M2OR odorant receptor database

Experiments:
Details in all cases: stereoisomer not certain
[1] = target: T1, UniProt Q7TRR8
T1 sequence (whole entry): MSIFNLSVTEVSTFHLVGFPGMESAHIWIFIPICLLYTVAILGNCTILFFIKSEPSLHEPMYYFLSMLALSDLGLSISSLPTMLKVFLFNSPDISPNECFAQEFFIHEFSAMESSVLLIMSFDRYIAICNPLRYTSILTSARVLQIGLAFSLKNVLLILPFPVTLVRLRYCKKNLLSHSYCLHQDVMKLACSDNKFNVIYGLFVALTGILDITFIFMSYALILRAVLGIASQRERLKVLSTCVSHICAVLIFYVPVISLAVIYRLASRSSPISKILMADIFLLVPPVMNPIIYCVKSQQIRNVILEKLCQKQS
Summary of the method: (§1)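 Values were gathered from published papers (main text and supplementary material), with extra details requested from the original authors when needed, and checked for typos and inconsistencies. Each receptor–molecule pair is called responsive (active) if the original authors judged the measured signal statistically different from baseline, and non-responsive (inactive) otherwise. Assay methods varied by source, often transient mammalian cell-line luciferase assays. Recorded details include cell line, G-protein, co-transfected protein and tags.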

[2] = target: T2, UniProt Q7TRW1
T2 sequence (whole entry): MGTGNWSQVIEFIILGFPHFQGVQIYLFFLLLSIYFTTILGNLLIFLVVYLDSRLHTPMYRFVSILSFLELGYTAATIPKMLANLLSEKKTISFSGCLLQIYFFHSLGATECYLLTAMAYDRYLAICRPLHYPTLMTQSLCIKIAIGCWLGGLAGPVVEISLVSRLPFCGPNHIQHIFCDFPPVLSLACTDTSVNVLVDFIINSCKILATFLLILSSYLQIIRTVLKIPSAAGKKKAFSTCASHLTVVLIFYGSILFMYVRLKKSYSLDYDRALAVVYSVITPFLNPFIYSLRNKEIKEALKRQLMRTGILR
Summary of the method: as §1

[3] = target: T3, UniProt Q8VEU7
T3 sequence (whole entry): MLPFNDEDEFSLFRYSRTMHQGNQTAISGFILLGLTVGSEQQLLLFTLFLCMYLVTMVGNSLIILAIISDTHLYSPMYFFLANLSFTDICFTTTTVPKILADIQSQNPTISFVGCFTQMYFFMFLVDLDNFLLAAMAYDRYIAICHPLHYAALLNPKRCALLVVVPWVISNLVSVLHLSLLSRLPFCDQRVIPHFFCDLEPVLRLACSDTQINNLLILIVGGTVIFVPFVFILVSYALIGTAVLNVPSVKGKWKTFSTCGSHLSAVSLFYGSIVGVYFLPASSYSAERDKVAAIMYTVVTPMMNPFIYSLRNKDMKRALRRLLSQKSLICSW
Summary of the method: as §1

[4] = target: T4, UniProt Q8VF05
T4 sequence (whole entry): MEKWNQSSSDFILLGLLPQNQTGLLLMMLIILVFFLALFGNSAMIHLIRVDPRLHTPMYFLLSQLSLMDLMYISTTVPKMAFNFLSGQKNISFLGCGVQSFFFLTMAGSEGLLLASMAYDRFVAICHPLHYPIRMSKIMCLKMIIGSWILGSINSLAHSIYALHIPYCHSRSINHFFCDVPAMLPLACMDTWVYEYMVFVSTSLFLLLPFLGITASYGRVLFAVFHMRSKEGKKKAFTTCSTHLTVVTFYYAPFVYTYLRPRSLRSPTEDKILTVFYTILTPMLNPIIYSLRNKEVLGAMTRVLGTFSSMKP
Summary of the method: as §1

[5] = target: T5, UniProt Q8VF24
T5 sequence (whole entry): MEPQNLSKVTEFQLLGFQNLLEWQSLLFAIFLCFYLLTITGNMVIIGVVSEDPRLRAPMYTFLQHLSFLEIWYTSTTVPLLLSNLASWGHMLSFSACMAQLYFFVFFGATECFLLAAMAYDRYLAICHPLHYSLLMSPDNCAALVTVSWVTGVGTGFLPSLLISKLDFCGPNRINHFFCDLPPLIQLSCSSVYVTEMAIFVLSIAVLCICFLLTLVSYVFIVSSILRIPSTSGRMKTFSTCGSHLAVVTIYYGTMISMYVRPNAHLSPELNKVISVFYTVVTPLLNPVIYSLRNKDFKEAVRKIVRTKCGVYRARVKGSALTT
Summary of the method: as §1

[6] = target: T6, UniProt Q8VF44
T6 sequence (whole entry): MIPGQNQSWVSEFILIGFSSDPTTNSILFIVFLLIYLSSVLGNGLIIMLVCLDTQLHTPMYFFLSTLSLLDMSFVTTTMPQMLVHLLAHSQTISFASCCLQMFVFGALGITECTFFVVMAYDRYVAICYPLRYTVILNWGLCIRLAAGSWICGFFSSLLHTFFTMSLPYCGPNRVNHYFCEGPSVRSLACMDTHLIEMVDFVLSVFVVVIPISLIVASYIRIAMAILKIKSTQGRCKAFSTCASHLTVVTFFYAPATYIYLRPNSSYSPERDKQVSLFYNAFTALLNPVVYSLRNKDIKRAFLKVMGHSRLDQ
Summary of the method: as §1

[7] = target: T7, UniProt Q8VF52
T7 sequence (whole entry): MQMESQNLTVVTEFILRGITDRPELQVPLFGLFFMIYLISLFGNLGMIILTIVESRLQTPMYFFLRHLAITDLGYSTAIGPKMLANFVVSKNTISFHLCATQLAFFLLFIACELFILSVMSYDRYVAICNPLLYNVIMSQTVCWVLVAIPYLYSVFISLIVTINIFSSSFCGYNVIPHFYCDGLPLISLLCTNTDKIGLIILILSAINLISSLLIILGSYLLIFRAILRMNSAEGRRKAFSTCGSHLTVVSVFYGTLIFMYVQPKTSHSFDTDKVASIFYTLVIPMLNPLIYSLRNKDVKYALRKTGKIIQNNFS
Summary of the method: as §1

[8] = target: T8, UniProt Q8VFG6
T8 sequence (whole entry): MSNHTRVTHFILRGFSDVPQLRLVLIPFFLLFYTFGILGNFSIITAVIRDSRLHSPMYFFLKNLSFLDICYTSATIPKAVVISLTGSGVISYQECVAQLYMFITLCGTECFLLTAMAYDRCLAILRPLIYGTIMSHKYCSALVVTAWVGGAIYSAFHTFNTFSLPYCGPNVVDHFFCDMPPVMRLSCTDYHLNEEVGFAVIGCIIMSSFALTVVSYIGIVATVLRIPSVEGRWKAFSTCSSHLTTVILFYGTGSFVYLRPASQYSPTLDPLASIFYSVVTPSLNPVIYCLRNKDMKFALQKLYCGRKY
Summary of the method: as §1

[9] = target: T9, UniProt Q7TRX0
T9 sequence (whole entry): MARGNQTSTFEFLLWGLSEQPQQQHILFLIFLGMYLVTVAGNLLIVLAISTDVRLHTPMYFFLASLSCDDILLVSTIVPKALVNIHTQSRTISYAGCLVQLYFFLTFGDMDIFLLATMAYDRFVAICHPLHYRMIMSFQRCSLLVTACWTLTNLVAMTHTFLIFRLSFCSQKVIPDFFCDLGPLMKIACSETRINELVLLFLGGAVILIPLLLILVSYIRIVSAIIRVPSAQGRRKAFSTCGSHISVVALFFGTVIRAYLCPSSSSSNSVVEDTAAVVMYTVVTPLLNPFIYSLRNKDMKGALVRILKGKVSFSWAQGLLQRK
Summary of the method: as §1

[10] = target: T10, UniProt Q8VF43
T10 sequence (whole entry): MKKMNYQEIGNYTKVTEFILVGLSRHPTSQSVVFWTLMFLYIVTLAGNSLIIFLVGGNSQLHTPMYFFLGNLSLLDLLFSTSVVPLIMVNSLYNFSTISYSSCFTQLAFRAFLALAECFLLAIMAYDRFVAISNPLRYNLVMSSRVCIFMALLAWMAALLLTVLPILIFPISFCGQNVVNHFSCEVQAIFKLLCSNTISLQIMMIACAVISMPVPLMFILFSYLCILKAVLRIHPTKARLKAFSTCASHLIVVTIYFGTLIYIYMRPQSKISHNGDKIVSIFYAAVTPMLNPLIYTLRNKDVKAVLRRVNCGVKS
Summary of the method: as §1

[11] = target: T11, UniProt Q8VFM8
T11 sequence (whole entry): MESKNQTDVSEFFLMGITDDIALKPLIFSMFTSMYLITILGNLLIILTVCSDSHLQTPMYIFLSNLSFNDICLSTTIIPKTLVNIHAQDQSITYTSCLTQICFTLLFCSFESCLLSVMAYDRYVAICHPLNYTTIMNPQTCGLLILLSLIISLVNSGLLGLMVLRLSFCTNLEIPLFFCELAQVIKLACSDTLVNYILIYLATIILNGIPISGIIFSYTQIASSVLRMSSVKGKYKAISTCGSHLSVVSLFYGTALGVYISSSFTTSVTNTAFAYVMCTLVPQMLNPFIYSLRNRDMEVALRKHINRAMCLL
Summary of the method: as §1

Measured: odorant receptor agonist call

CCCCCO
not listed: [9] | [10] | [11]
inactive: all other assays above

CC(=O)OCc1ccccc1
active: [4]
not listed: [1]
inactive: all other assays above

CCCCCCCCS
not listed: [1]
inactive: all other assays above

CCC(=O)C(=O)CC
active: [4]
not listed: [1]
inactive: all other assays above

COc1cc(C(=O)O)ccc1O
not listed: [1]
inactive: all other assays above

CCCCCCCCCCO
not listed: [1]
inactive: all other assays above

CCCCCCC(=O)[O-].[H+]
not listed: [9] | [10] | [11]
inactive: all other assays above

c1ccccc1
active: [4]
not listed: [1]
inactive: all other assays above

CC(C)=CCCC(C)=CCO
not listed: [1]
inactive: all other assays above

CCCCCCC(C)=O
not listed: [1]
inactive: all other assays above
